Experimental data as given in ChEMBL document CHEMBL1765020, “Synthesis and structure-affinity relationships of novel dibenzylideneacetone derivatives as probes for β-amyloid plaques” (J Med Chem, 2011).
Active and inactive are the calls of the source. No cut-off for these calls is given here.

Experiments:
Spleen [1] = test: Biodistribution in ddY mouse spleen at 10 uCi/100 uL, iv after 2 mins by gamma counting; type: ADME, organism-based; settings: in vivo
Stomach [2] = test: Biodistribution in ddY mouse stomach at 10 uCi/100 uL, iv after 2 mins by gamma counting; type: ADME, organism-based; settings: in vivo
Intestine [3] = test: Biodistribution in ddY mouse intestine at 10 uCi/100 uL, iv after 2 mins by gamma counting; type: ADME, organism-based; settings: in vivo
In short: (§1)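 Normal female ddY mice (5 weeks, about 20 g; n = 4 per group) received radiotracer iv. Organs were removed and weighed at 2–120 min and counted in a γ-counter. Percent dose per gram of wet tissue was calculated against diluted aliquots of the injected material and reported as mean ± SD.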

Lung [4] = test: Biodistribution in ddY mouse lung at 10 uCi/100 uL, iv after 2 mins by gamma counting; type: ADME, organism-based; settings: in vivo
Heart [5] = test: Biodistribution in ddY mouse heart at 10 uCi/100 uL, iv after 2 mins by gamma counting; type: ADME, organism-based; settings: in vivo; in short: as §1
Brain [6] = test: Biodistribution in ddY mouse brain at 10 uCi/100 uL, iv after 15 mins by gamma counting; type: ADME, organism-based; settings: in vivo, 0.25 h; in short: as §1
Blood [7] = test: Biodistribution in ddY mouse blood at 10 uCi/100 uL, iv after 15 mins by gamma counting; type: ADME, organism-based; settings: in vivo, 0.25 h; in short: as §1
Bone [8] = test: Biodistribution in ddY mouse bone at 10 uCi/100 uL, iv after 15 mins by gamma counting; type: ADME, organism-based, Bone element; settings: in vivo, 0.25 h; in short: as §1
Liver [9] = test: Biodistribution in ddY mouse liver at 10 uCi/100 uL, iv after 15 mins by gamma counting; type: ADME, organism-based; settings: in vivo, 0.25 h
Kidney [10] = test: Biodistribution in ddY mouse kidney at 10 uCi/100 uL, iv after 15 mins by gamma counting; type: ADME, organism-based; settings: in vivo, 0.25 h
Spleen [11] = test: Biodistribution in ddY mouse spleen at 10 uCi/100 uL, iv after 15 mins by gamma counting; type: ADME, organism-based; settings: in vivo, 0.25 h
Stomach [12] = test: Biodistribution in ddY mouse stomach at 10 uCi/100 uL, iv after 15 mins by gamma counting; type: ADME, organism-based; settings: in vivo, 0.25 h
Intestine [13] = test: Biodistribution in ddY mouse intestine at 10 uCi/100 uL, iv after 15 mins by gamma counting; type: ADME, organism-based; settings: in vivo, 0.25 h; in short: as §1
Lung [14] = test: Biodistribution in ddY mouse lung at 10 uCi/100 uL, iv after 15 mins by gamma counting; type: ADME, organism-based; settings: in vivo, 0.25 h
Heart [15] = test: Biodistribution in ddY mouse heart at 10 uCi/100 uL, iv after 15 mins by gamma counting; type: ADME, organism-based; settings: in vivo, 0.25 h; in short: as §1
Brain [16] = test: Biodistribution in ddY mouse brain at 10 uCi/100 uL, iv after 30 mins by gamma counting; type: ADME, organism-based; settings: in vivo, 0.5 h; in short: as §1
Blood [17] = test: Biodistribution in ddY mouse blood at 10 uCi/100 uL, iv after 30 mins by gamma counting; type: ADME, organism-based; settings: in vivo, 0.5 h; in short: as §1
Bone [18] = test: Biodistribution in ddY mouse bone at 10 uCi/100 uL, iv after 30 mins by gamma counting; type: ADME, organism-based, Bone element; settings: in vivo, 0.5 h; in short: as §1
Liver [19] = test: Biodistribution in ddY mouse liver at 10 uCi/100 uL, iv after 30 mins by gamma counting; type: ADME, organism-based; settings: in vivo, 0.5 h
Kidney [20] = test: Biodistribution in ddY mouse kidney at 10 uCi/100 uL, iv after 30 mins by gamma counting; type: ADME, organism-based; settings: in vivo, 0.5 h
Spleen [21] = test: Biodistribution in ddY mouse spleen at 10 uCi/100 uL, iv after 30 mins by gamma counting; type: ADME, organism-based; settings: in vivo, 0.5 h
Stomach [22] = test: Biodistribution in ddY mouse stomach at 10 uCi/100 uL, iv after 30 mins by gamma counting; type: ADME, organism-based; settings: in vivo, 0.5 h
Intestine [23] = test: Biodistribution in ddY mouse intestine at 10 uCi/100 uL, iv after 30 mins by gamma counting; type: ADME, organism-based; settings: in vivo, 0.5 h; in short: as §1
Lung [24] = test: Biodistribution in ddY mouse lung at 10 uCi/100 uL, iv after 30 mins by gamma counting; type: ADME, organism-based; settings: in vivo, 0.5 h
Heart [25] = test: Biodistribution in ddY mouse heart at 10 uCi/100 uL, iv after 30 mins by gamma counting; type: ADME, organism-based; settings: in vivo, 0.5 h; in short: as §1
Brain [26] = test: Biodistribution in ddY mouse brain at 10 uCi/100 uL, iv after 60 mins by gamma counting; type: ADME, organism-based; settings: in vivo, 1 h; in short: as §1
Blood [27] = test: Biodistribution in ddY mouse blood at 10 uCi/100 uL, iv after 60 mins by gamma counting; type: ADME, organism-based; settings: in vivo, 1 h; in short: as §1
Bone [28] = test: Biodistribution in ddY mouse bone at 10 uCi/100 uL, iv after 60 mins by gamma counting; type: ADME, organism-based, Bone element; settings: in vivo, 1 h; in short: as §1
Liver [29] = test: Biodistribution in ddY mouse liver at 10 uCi/100 uL, iv after 60 mins by gamma counting; type: ADME, organism-based; settings: in vivo, 1 h
Kidney [30] = test: Biodistribution in ddY mouse kidney at 10 uCi/100 uL, iv after 60 mins by gamma counting; type: ADME, organism-based; settings: in vivo, 1 h
Spleen [31] = test: Biodistribution in ddY mouse spleen at 10 uCi/100 uL, iv after 60 mins by gamma counting; type: ADME, organism-based; settings: in vivo, 1 h
Stomach [32] = test: Biodistribution in ddY mouse stomach at 10 uCi/100 uL, iv after 60 mins by gamma counting; type: ADME, organism-based; settings: in vivo, 1 h
Intestine [33] = test: Biodistribution in ddY mouse intestine at 10 uCi/100 uL, iv after 60 mins by gamma counting; type: ADME, organism-based; settings: in vivo, 1 h; in short: as §1
Lung [34] = test: Biodistribution in ddY mouse lung at 10 uCi/100 uL, iv after 60 mins by gamma counting; type: ADME, organism-based; settings: in vivo, 1 h
Heart [35] = test: Biodistribution in ddY mouse heart at 10 uCi/100 uL, iv after 60 mins by gamma counting; type: ADME, organism-based; settings: in vivo, 1 h; in short: as §1
Brain [36] = test: Ratio of drug uptake in ddY mouse brain at 10 uCi/100 uL, iv after 2 mins to drug uptake in ddY mouse brain at 10 uCi/100 uL, iv after 60 mins; type: ADME, organism-based; settings: in vivo
In short: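 Normal female ddY mice (5 weeks, about 20 g) received the radiotracer iv, with groups of 4 per time point. At 2 and 60 min, brain and other organs were excised and weighed and counted in a γ-counter. %ID/g wet tissue was taken against diluted injectate aliquots. The ratio is brain %ID/g at 2 min divided by brain %ID/g at 60 min.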

[37] = Partition coefficient, log D of the compound; type: physicochemical; settings: octanol/water
In short: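 Radiotracer partitioned between n-octanol and PBS: vortexed 3 min at room temperature, centrifuged 5 min at 3000 rpm. Weighed samples of the octanol (100 μL) and buffer (500 μL) layers were counted. log D is the log of the ratio of counts per gram, octanol versus PBS.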

Brain [38] = test: Biodistribution in ddY mouse brain at 10 uCi/100 uL, iv after 2 mins by gamma counting; type: ADME, organism-based; settings: in vivo; in short: as §1
Blood [39] = test: Biodistribution in ddY mouse blood at 10 uCi/100 uL, iv after 2 mins by gamma counting; type: ADME, organism-based; settings: in vivo; in short: as §1
Bone [40] = test: Biodistribution in ddY mouse bone at 10 uCi/100 uL, iv after 2 mins by gamma counting; type: ADME, organism-based, Bone element; settings: in vivo; in short: as §1
Liver [41] = test: Biodistribution in ddY mouse liver at 10 uCi/100 uL, iv after 2 mins by gamma counting; type: ADME, organism-based; settings: in vivo
Kidney [42] = test: Biodistribution in ddY mouse kidney at 10 uCi/100 uL, iv after 2 mins by gamma counting; type: ADME, organism-based; settings: in vivo
[43] = Displacement of [125I]IMPY from amyloid beta (1 to 42) aggregate after 2 hrs by gamma counting
In short: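 Competition binding in 1 mL PBS (0.2 M, pH 7.4). Aggregated Aβ1-42 fibrils (60 nM final) with [125I]IMPY and inhibitor at 10^-5 to 10^-10 M, added in ethanol. Nonspecific binding was defined with 1 μM IMPY. Incubated 2 h at 37 °C with shaking, then vacuum-filtered through glass fibre filters and the bound fraction gamma-counted. IC50 was converted to Ki by Cheng-Prusoff; triplicate, mean ± SD.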

Mus musculus [44] = species on record: Mus musculus; test: Binding affinity to amyloid beta (1 to 42) aggregate in APP/PS1 transgenic C57BL/6 mouse brain after 1 hr by autoradiography; type: tissue-based; settings: C57BL6, tested as the 18F-labelled form
In short: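 Paraffin brain sections from 12-month-old male C57BL6-APP/PS1 mice, with wild-type male C57BL6 controls, were deparaffinized through xylene and graded ethanol, then held 30 min in PBS (0.2 M, pH 7.4). Sections were incubated 1 h at room temperature with radiotracer (5 μCi/100 μL), washed 3 min in 40% ethanol, rinsed in water, dried and exposed to an imaging plate overnight.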

Mus musculus [45] = species on record: Mus musculus; test: Binding affinity to amyloid beta (1 to 42) aggregate in APP/PS1 transgenic C57BL/6 mouse brain by Thioflavin S fluorescent staining assay; type: tissue-based; settings: C57BL6, tested as the 18F-labelled form
In short: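 The same Tg mouse sections used for autoradiography were stained with thioflavin S to locate plaques. Fluorescence was viewed by microscope: excitation 400–440 nm, dichroic 455 nm, long-pass 470 nm.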

[46] = target: Amyloid-beta precursor protein (Homo sapiens) (UniProt P05067); test: Binding affinity to amyloid beta (1 to 42) aggregate in Alzheimer disease patient brain by immunohistochemical staining using amyloid beta antibody; settings: tested as the 18F-labelled form
In short: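 Plaque presence and location in the AD patient temporal-lobe sections were confirmed by immunohistochemistry with monoclonal anti-Aβ1-42 antibody BC05.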

Amyloid-beta precursor protein (Homo sapiens), sequence (P05067 whole entry): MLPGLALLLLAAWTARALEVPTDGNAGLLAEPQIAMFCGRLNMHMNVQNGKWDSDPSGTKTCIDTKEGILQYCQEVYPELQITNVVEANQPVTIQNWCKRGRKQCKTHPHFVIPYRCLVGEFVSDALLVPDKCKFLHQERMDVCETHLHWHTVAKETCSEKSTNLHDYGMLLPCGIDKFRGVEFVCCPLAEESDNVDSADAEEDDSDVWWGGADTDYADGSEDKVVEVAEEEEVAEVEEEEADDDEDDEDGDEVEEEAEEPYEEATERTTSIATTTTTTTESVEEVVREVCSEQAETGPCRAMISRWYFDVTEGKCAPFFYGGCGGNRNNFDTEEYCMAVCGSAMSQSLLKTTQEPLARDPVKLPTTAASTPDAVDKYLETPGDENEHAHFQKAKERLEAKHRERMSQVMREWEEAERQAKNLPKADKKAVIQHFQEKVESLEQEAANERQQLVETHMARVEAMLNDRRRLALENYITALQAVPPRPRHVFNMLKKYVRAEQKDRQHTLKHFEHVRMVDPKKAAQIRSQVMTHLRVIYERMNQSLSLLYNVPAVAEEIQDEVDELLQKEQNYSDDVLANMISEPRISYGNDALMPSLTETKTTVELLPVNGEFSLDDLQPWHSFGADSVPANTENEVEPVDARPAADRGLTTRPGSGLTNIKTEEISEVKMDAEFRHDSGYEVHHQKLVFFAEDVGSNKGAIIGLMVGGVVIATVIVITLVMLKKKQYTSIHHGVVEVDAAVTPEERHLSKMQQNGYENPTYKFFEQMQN

CNc1ccc(/C=C/C(=O)/C=C/c2ccc(OCCOCCOCC[18F])cc2)cc1
Drug uptake (Spleen [1]): 5.39 % ID/g
Drug uptake (Stomach [2]): 3.26 % ID/organ
Drug uptake (Intestine [3]): 6.58 % ID/g
Drug uptake (Lung [4]): 12.19 % ID/g
Drug uptake (Heart [5]): 10.55 % ID/g
Drug uptake (Brain [6]): 1.89 % ID/g
Drug uptake (Blood [7]): 7.99 % ID/g
Drug uptake (Bone [8]): 2.93 % ID/g
Drug uptake (Liver [9]): 30.09 % ID/g
Drug uptake (Kidney [10]): 14.15 % ID/g
Drug uptake (Spleen [11]): 6.62 % ID/g
Drug uptake (Stomach [12]): 2.61 % ID/organ
Drug uptake (Intestine [13]): 12.82 % ID/g
Drug uptake (Lung [14]): 11.77 % ID/g
Drug uptake (Heart [15]): 7.64 % ID/g
Drug uptake (Brain [16]): 1.35 % ID/g
Drug uptake (Blood [17]): 4.68 % ID/g
Drug uptake (Bone [18]): 2.94 % ID/g
Drug uptake (Liver [19]): 19.24 % ID/g
Drug uptake (Kidney [20]): 11.51 % ID/g
Drug uptake (Spleen [21]): 5.44 % ID/g
Drug uptake (Stomach [22]): 1.93 % ID/organ
Drug uptake (Intestine [23]): 24.34 % ID/g
Drug uptake (Lung [24]): 7.43 % ID/g
Drug uptake (Heart [25]): 5.44 % ID/g
Drug uptake (Brain [26]): 1.27 % ID/g
Drug uptake (Blood [27]): 3.59 % ID/g
Drug uptake (Bone [28]): 2.54 % ID/g
Drug uptake (Liver [29]): 14.07 % ID/g
Drug uptake (Kidney [30]): 9.43 % ID/g
Drug uptake (Spleen [31]): 5.35 % ID/g
Drug uptake (Stomach [32]): 1.28 % ID/organ
Drug uptake (Intestine [33]): 26.26 % ID/g
Drug uptake (Lung [34]): 5.44 % ID/g
Drug uptake (Heart [35]): 5.14 % ID/g
Ratio (Brain [36]): 4.06
logD [37]: 3.08
Drug uptake (Brain [38]): 5.15 % ID/g
Drug uptake (Blood [39]): 7.44 % ID/g
Drug uptake (Bone [40]): 2.97 % ID/g
Drug uptake (Liver [41]): 24.15 % ID/g
Drug uptake (Kidney [42]): 16.48 % ID/g

CN(C)c1ccc(/C=C/C(=O)/C=C/c2ccc(OCCOCCOCCF)cc2)cc1
Ki [43]: 6.9 nM
Activity (Mus musculus [44]): Active
Activity (Mus musculus [45]): Active
Activity [46]: Active
